Results as given in ChEMBL document CHEMBL1126153, “Synthesis and biological activity of certain alkyl 5-(alkoxycarbonyl)-1H-benzimidazole-2-carbamates and related derivatives: a new class of potential antineoplastic and antifilarial agents” (J Med Chem, 1992).
pIC50: −log10 of the molar value.

Assays:
[1] = system: L1210; assay: In vitro test against L1210 murine leukemia cell growth rate at 10 uM concentration; assay type: functional, Mus musculus
Outline: (§1)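 L1210 cells were grown in static suspension culture in Fischer's medium with test compound, and counted twice daily over 3 days. Growth rate is the control population doubling time (average 12 h) divided by the treated doubling time, as a % of control. The IC50 is the concentration that reduces the growth rate to 50% of control.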

[2] = system: Brugia pahangi; assay: Antifilarial activity measured against the adult worms of Brugia pahangi in jirds by subcutaneous administration; parameters: concentration or dose not given beside the values
[3] = system: L1210; assay: Compound was tested in vitro against L1210 murine leukemia cell growth rate at a concentration of 100 uM; assay type: functional, Mus musculus; outline: as §1
[4] = system: L1210; assay: Compound was tested in vitro for its inhibitory activity against L1210 murine leukemia cell growth at a concentration of 100 uM; assay type: functional, cell-based; settings: Mus musculus; outline: as §1
[5] = system: Brugia pahangi; assay: Antifilarial activity measured against the adult worms of Brugia pahangi in jirds by subcutaneous administration; assay type: functional; parameters: concentration or dose not given beside the values
Outline: (§2)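 Jirds carrying implanted adult worms (three to five per group) were dosed once daily for 5 consecutive days, or on day 1 only where noted. Dosing was subcutaneous or oral, with drug as a solution or suspension in aqueous 1% (hydroxyethyl)cellulose plus 0.1% Tween 80. Survivors were necropsied 55 to 70 days after the first dose and searched for adult worms. Counts are given as % of control.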

[6] = system: L1210; assay: In vitro for its inhibitory activity against L1210 murine leukemia cell growth; assay type: functional, cell-based; settings: Mus musculus; outline: as §1
[7] = system: Brugia pahangi; assay: Antifilarial activity was measured against the adult worms of Brugia pahangi in jirds by oral administration at a dose of 100 mg/kg/day; assay type: functional; outline: as §2
[8] = system: Brugia pahangi; assay: Antifilarial activity was measured against the adult worms of Brugia pahangi in jirds by subcutaneous administration at a dose of 1.6 mg/kg/day; assay type: functional; outline: as §2
[9] = system: Brugia pahangi; assay: Antifilarial activity was measured against the adult worms of Brugia pahangi in jirds by subcutaneous administration at a dose of 12.5 mg/kg/day; assay type: functional; outline: as §2
[10] = system: Brugia pahangi; assay: Antifilarial activity was measured against the adult worms of Brugia pahangi in jirds by subcutaneous administration at a dose of 6.2 mg/kg/day; assay type: functional; outline: as §2
[11] = species: Homo sapiens; assay: Compound was tested in vitro against human epidermoid carcinoma cell (H. Ep. 2) growth rate at a concentration of 10 uM; assay type: functional
[12] = species: Homo sapiens; assay: Compound was tested in vitro for its inhibitory activity against human epidermoid carcinoma cell (H. Ep. 2) growth at a concentration of 10 uM; assay type: functional; settings: HEp-2
[13] = system: Acanthocheilonema viteae; assay: Antifilarial activity was measured against the adult worms of Acanthocheilonema viteae in jirds by oral administration at a dose of 100 mg/kg/5 days; assay type: functional; outline: as §2
[14] = system: Brugia pahangi; assay: Antifilarial activity was measured against the adult worms of Brugia pahangi in jirds by subcutaneous administration at a dose of 100 mg/kg/day; assay type: functional; outline: as §2
[15] = system: Brugia pahangi; assay: Antifilarial activity was measured against the adult worms of Brugia pahangi in jirds by subcutaneous administration at a dose of 50 mg/kg/day; assay type: functional; outline: as §2
[16] = system: Brugia pahangi; assay: Antifilarial activity was measured against the adult worms of Brugia pahangi in jirds by subcutaneous administration at a dose of 25 mg/kg/day
[17] = system: Brugia pahangi; assay: Antifilarial activity was measured against the adult worms of Brugia pahangi in jirds by subcutaneous administration at a concentration of 100 mg/kg/day
[18] = system: Acanthocheilonema viteae; assay: Antifilarial activity was measured against the adult worms of Acanthocheilonema viteae in jirds by subcutaneous administration at a concentration of 50 mg/kg/day; assay type: functional; outline: as §2
[19] = system: Acanthocheilonema viteae; assay: Antifilarial activity was measured against the adult worms of Acanthocheilonema viteae in jirds by oral administration at a concentration of 100 mg/kg/day; assay type: functional; outline: as §2
[20] = system: Acanthocheilonema viteae; assay: Antifilarial activity was measured against the adult worms of Acanthocheilonema viteae in jirds by subcutaneous administration at a dose of 15.6 mg/kg/5 days; assay type: functional; settings: in the assay text read “1.56 mg/kg/5 days” for “15.6 mg/kg/5 days”; outline: as §2
[21] = system: Brugia pahangi; assay: Antifilarial activity was measured against the adult worms of Brugia pahangi in jirds by subcutaneous administration at a dose of 6.5 mg/kg/day; assay type: functional; outline: as §2
[22] = system: Brugia pahangi; assay: Antifilarial activity was measured against the adult worms of Brugia pahangi in jirds by subcutaneous administration at a dose of 25 mg/Kg/day; assay type: functional; outline: as §2
[23] = system: Brugia pahangi; assay: Antifilarial activity was measured against the adult worms of Brugia pahangi in jirds by subcutaneous administration at a dose of 6.2 mg/Kg/day; assay type: functional; outline: as §2
[24] = system: Brugia pahangi; assay: Antifilarial activity was measured against the adult worms of Brugia pahangi in jirds by subcutaneous administration at a concentration of 25 mg/Kg/day
[25] = system: Brugia pahangi; assay: Antifilarial activity was measured against the adult worms of Brugia pahangi in jirds by subcutaneous administration at a concentration of 12.5 mg/Kg/day
[26] = system: Brugia pahangi; assay: Antifilarial activity was measured against the adult worms of Brugia pahangi in jirds by subcutaneous administration at a dose of 100 mg/Kg/day; assay type: functional; outline: as §2

SMILES	Control [1] [%]	Control [2] [%]	Control [5] [%]	pIC50 [6]	further results
COC(=O)Nc1nc2cc(C(=O)Nc3ccc(F)cc3)ccc2[nH]1	92	67			
COC(=O)Nc1nc2cc(C(=O)N3CCOCC3)ccc2[nH]1					Control [3]: 0%; pIC50 [4]: 4.22
COC(=O)Nc1nc2cc(C(=O)OCCC(C)CC(C)(C)C)ccc2[nH]1 (stereo unspecified)	0		85	6.13	
COC(=O)Nc1nc2cc(C(=O)OC(C)C)ccc2[nH]1	0	0		6.15	Control [7]: 100%; Control [8]: 51%; Control [9]: 0%; Control [10]: 18%; Control [11]: 0%; pIC50 [12]: 6.66
CCNC(=O)c1ccc2[nH]c(NC(=O)OC)nc2c1	41			5.00	Control [13]: 80%; Control [7]: 89%; Control [14]: 0%; Control [15]: 0%; Control [11]: 0%; pIC50 [12]: 5.22; Control [16]: 0%
O=C(Nc1nc2cc(C(=O)OCC3CC3)ccc2[nH]1)OCC1CC1	24		72	5.66	
CCOC(=O)Nc1nc2cc(C(=O)O)ccc2[nH]1			90		Control [3]: 100%
CCCOC(=O)c1ccc2[nH]c(NC(=O)OC)nc2c1	38			5.13	Control [17]: 100%
COC(=O)Nc1nc2cc(C(=O)OCc3cccs3)ccc2[nH]1	93		71		Control [11]: 0%; pIC50 [12]: 5.64
COC(=O)Nc1nc2cc(C(=O)N3CCN(C(=O)N(C)C)CC3)ccc2[nH]1		94			
CCN(CC)C(=O)N1CCN(C(=O)c2ccc3[nH]c(NC(=O)OC)nc3c2)CC1	100	100			
COC(=O)Nc1nc2cc(C(=O)OCc3ccc(F)cc3)ccc2[nH]1			83		
COC(=O)Nc1nc2cc(C(=O)N3CCN(C)CC3)ccc2[nH]1	100				Control [17]: 101%
CCOC(=O)Nc1nc2cc(C(=O)OCC)ccc2[nH]1	0		62	6.12	Control [11]: 0%; pIC50 [12]: 6.54
COC(=O)Nc1nc2cc(C(=O)N3CCNCC3)ccc2[nH]1		55			
COC(=O)Nc1nc2cc(C(=O)N(C)C)ccc2[nH]1	88	95			
COC(=O)Nc1nc2cc(NC(=O)c3cccc(F)c3)ccc2[nH]1	100				

SMILES	Control [1] [%]	Control [2] [%]	Control [5] [%]	pIC50 [6]	further results
COC(=O)Nc1nc2cc(C(=O)OCC3CC3)ccc2[nH]1	45		69	5.16	
COC(=O)Nc1nc2cc(C(=O)OCCC(C)C)ccc2[nH]1	60		69	5.00	
COC(=O)Nc1nc2cc(C(=O)Nc3ccc(C(F)(F)F)cc3)ccc2[nH]1	100	77			
C#CCOC(=O)c1ccc2[nH]c(NC(=O)OC)nc2c1	58		79	5.00	
COC(=O)Nc1nc2cc(NC(=O)c3ccccc3F)ccc2[nH]1		116			Control [3]: 0%; pIC50 [4]: 4.85
COC(=O)Nc1nc2cc(C(=O)NCC(C)(C)C)ccc2[nH]1	48	50		5.07	Control [18]: 0%; Control [19]: 54%; Control [17]: 0%
CC(C)OC(=O)Nc1nc2cc(C(=O)OC(C)C)ccc2[nH]1	0		87	6.14	Control [11]: 0%; pIC50 [12]: 6.41
COC(=O)Nc1nc2cc(C(=O)NC(C)C)ccc2[nH]1	0		0	5.70	Control [20]: 57%; Control [7]: 110%; Control [8]: 94%; Control [9]: 0%; Control [21]: 4%; Control [11]: 0%; pIC50 [12]: 5.80
COC(=O)Nc1nc2cc(NC(=O)c3ccc(F)cc3)ccc2[nH]1		133			
COC(=O)Nc1nc2cc(C(=O)OC)ccc2[nH]1	50			5.30	Control [22]: 53%; Control [23]: 79%; Control [11]: 0%; pIC50 [12]: 5.96; Control [24]: 4%; Control [25]: 12%
COC(=O)Nc1nc2cc(C(=O)O)ccc2[nH]1	100				Control [26]: 0%
C=CCOC(=O)c1ccc2[nH]c(NC(=O)OC)nc2c1	75		87	< 5.00	
COC(=O)Nc1nc2cc(C(=O)OCC(C)(C)C)ccc2[nH]1			82		
CCCOC(=O)Nc1nc2cc(C(=O)OCCC)ccc2[nH]1	36		85	5.09	
CCOC(=O)c1ccc2[nH]c(NC(=O)OC)nc2c1	0		0	5.55	Control [8]: 100%; Control [9]: 6%; Control [11]: 0%; pIC50 [12]: 6.62
COC(=O)Nc1nc2cc(C(=O)c3cccs3)ccc2[nH]1 [NOCODAZOLE]	0			7.42	Control [11]: 0%; pIC50 [12]: 7.48
